≈ marks a conversion by molar mass, not a printed value.
Legend:
Format in all cases: functional
[1] = tested on: Mycobacteroides abscessus; experiment: Antimicrobial activity against Mycobacterium abscessus isolate MC879 at day 3 by broth microdilution method; details: isolate MC879, 72 h
Summary of the method: (§1)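 Clarithromycin MIC by broth microdilution following CLSI guidelines. Organisms were preincubated […], for 3 days before the assay. This allowed at least two generations, judged by the rise in turbidity. The MIC was read at the stated day, with incubation extended from day 3 to as long as 14 days.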

[2] = tested on: Mycobacteroides abscessus; experiment: Antimicrobial activity against Mycobacterium abscessus isolate MC958 at day 7 by broth microdilution method; details: isolate MC958, 168 h; summary of the method: as §1
[3] = tested on: Mycobacteroides abscessus; experiment: Antimicrobial activity against Mycobacterium abscessus isolate MC720 at day 14 by broth microdilution method; details: isolate MC720, 336 h
Summary of the method: (§2)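 Clarithromycin MIC by broth microdilution following CLSI guidelines. Before testing, organisms were preincubated for 3 days in medium alone or in clarithromycin or erythromycin (0.01–1 μg/ml), long enough for at least two generations judged by turbidity increase. MICs were read on day 3 and again on extended incubation out to day 14.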

[4] = tested on: Mycobacteroides abscessus; experiment: Antimicrobial activity against Mycobacterium abscessus isolate MC1028 at day 5 by broth microdilution method; details: isolate MC1028, 120 h
Summary of the method: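 Clarithromycin MIC by CLSI-conforming broth microdilution. Before testing, cultures were preincubated for 3 days, either in medium alone or in clarithromycin or erythromycin (tested range 0.01–1 μg/ml). Preincubation ran for at least two generations, judged by turbidity increase. Plates were read on day 3 and on extended incubation at days 5 to 14.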

[5] = tested on: Mycobacteroides abscessus; experiment: Antimicrobial activity against Mycobacterium abscessus isolate MC720 at day 7 preincubated with 0.1 ug/ml erythromycin for 3 days by broth microdilution method; summary of the method: as §2
[6] = tested on: Mycobacteroides abscessus; experiment: Antimicrobial activity against Mycobacterium abscessus isolate MC720 at day 9 preincubated with 0.1 ug/ml erythromycin for 3 days by broth microdilution method; summary of the method: as §2
[7] = tested on: Mycobacteroides abscessus; experiment: Antimicrobial activity against Mycobacterium abscessus isolate MC723 at day 9 preincubated with 0.1 ug/ml erythromycin for 3 days by broth microdilution method; summary of the method: as §2

With CC[C@H]1OC(=O)[C@H](C)[C@@H](O[C@H]2C[C@@](C)(OC)[C@@H](O)[C@H](C)O2)[C@H](C)[C@@H](O[C@@H]2O[C@H](C)C[C@H](N(C)C)[C@H]2O)[C@](C)(OC)C[C@@H](C)C(=O)[C@H](C)[C@@H](O)[C@]1(C)O [CLARITHROMYCIN] the MIC [1] was ≤ 0.5 µg/mL, the MIC [2] was 8 µg/mL (≈ 10.7 µM) and the MIC [3] was > 32 µg/mL. For the same compound, the MIC [4] was ≤ 0.5 µg/mL, the MIC [5] was > 32 µg/mL and the MIC [6] was > 32 µg/mL. The MIC [7] was > 32 µg/mL.
